According to ChEMBL document CHEMBL3745671, “Discovery of N-[5-(6-Chloro-3-cyano-1-methyl-1H-indol-2-yl)-pyridin-3-ylmethyl]-ethanesulfonamide, a Cortisol-Sparing CYP11B2 Inhibitor that Lowers Aldosterone in Human Subjects” (J Med Chem, 2015):
Calls of active or inactive are those of the source. The calls are words filed in the database; no cut-off is given here.

What was measured:
[1] = biological target: T1, CYP19 (aromatase) (Homo sapiens, UniProt P11511); test: Inhibition of human CYP19 at 10 uM preincubated for 10 mins with NADPH followed by protein addition measured after 90 mins by fluorometric analysis
T1 sequence (P11511 whole entry): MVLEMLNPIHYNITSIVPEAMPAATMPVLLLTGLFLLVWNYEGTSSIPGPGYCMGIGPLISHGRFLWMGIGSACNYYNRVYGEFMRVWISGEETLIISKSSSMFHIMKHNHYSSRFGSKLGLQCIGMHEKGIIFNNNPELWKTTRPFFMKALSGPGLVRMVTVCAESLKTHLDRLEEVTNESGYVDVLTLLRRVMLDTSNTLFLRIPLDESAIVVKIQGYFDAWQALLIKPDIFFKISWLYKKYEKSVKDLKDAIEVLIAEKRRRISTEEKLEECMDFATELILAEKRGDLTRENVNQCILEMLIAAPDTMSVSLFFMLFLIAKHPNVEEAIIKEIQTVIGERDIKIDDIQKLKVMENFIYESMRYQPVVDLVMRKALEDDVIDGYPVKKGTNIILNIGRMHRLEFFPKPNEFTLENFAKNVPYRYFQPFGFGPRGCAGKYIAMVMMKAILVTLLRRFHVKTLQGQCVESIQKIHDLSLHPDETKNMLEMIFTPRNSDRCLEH

[2] = Half life in rat liver microsomes after 30 mins by LC/MS/MS analysis; format: ADME
[3] = Half life in human liver microsomes after 30 mins by LC/MS/MS analysis; format: ADME
[4] = Equilibrium solubility of the compound in buffer at pH 6.8; format: physicochemical
Procedure, shortened: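 Equilibrium solubility measured in buffer at pH 6.8.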

[5] = Clearance in continuous angiotensin-2 infusion Sprague-Dawley rat model at 3 mg/kg, po and 1 mg/kg, iv; format: ADME, organism-based; conditions: in vivo
[6] = Half life in continuous angiotensin 2 infusion Sprague-Dawley rat model at 3 mg/kg, po and 1 mg/kg, iv; format: ADME, organism-based; conditions: in vivo
[7] = biological target: T2, Cytochrome P450 11B2, mitochondrial (Rattus norvegicus, UniProt P30099); test: Inhibition of recombinant rat CYP11B2 using 11-deoxycorticosterone as substrate after 2 hrs by scintillation proximity assay
T2 sequence (P30099 whole entry): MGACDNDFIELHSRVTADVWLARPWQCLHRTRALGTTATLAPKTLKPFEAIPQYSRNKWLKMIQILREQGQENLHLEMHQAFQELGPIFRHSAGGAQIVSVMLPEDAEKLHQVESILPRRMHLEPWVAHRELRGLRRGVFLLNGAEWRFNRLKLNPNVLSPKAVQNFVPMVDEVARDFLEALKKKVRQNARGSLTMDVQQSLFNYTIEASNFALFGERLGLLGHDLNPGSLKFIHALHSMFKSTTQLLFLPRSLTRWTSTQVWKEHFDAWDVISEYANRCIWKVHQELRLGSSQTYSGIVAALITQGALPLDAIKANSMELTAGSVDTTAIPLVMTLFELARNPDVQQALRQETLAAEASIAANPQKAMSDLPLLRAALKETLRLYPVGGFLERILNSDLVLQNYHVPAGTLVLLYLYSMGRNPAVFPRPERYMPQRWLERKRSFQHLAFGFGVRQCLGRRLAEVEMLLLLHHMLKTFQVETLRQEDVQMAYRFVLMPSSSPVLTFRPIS

[8] = Inhibition of CYP11B2 in cynomolgus monkey adrenal homogenates assessed as inhibition of aldosterone secretion; format: tissue-based, Macaca fascicularis
Procedure, shortened: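 Cynomolgus monkey adrenal homogenates, with 11-DOC as substrate; aldosterone secretion inhibition determined as IC50.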

[9] = tested on: Plasma; test: Drug uptake in plasma of chair-trained chronically cannulated cynomolgus monkey model at 0.03 to 3 mg/kg, po compound administered followed by ACTH challenge for 3 hrs measured at 24 hrs by LC/MS/MS analysis; format: ADME, organism-based, Macaca fascicularis; conditions: in vivo
Procedure, shortened: (§1)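 Conscious chair-trained, chronically cannulated male cynomolgus monkeys; vascular access port via Huber needle. Baseline blood (heparin) before dosing; methylcellulose suspension po at 0.03, 0.1, 0.3 or 3 mg/kg (n=3/dose) or vehicle (n=6, same animals). ACTH(1–24) 3000 ng/kg iv 3 h post-dose; sampling 0.125–1 h post-ACTH, up to 8 h, and 23.5 and 24 h. Aldosterone and cortisol by RIA; drug by LC/MS/MS (LLOQ 0.26 nmol/L, lower values set to zero).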

[10] = tested on: Cynomolgus monkey; test: Decrease in ACTH-stimulated plasma aldosterone level in po dosed chair-trained chronically cannulated cynomolgus monkey model compound administered followed by ACTH challenge for 3 hrs measured after 24 hrs by LC/MS/MS analysis; format: functional, organism-based; conditions: Macaca fascicularis; procedure, shortened: as §1
[11] = tested on: Cynomolgus monkey; test: Decrease in plasma cortisol level in chair-trained chronically cannulated cynomolgus monkey model measured after 24 hrs […]; format: functional, organism-based; conditions: Macaca fascicularis; procedure, shortened: as §1
[12] = Tmax in healthy human at 60 mg/kg, po bid; format: ADME, organism-based; conditions: in vivo
Procedure, shortened: (§2)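 Double-blind, randomized, placebo-controlled study in healthy male and female volunteers aged 18-63 on a restricted sodium/potassium diet. Oral bid doses of 30, 60, 100 or 200 mg, drug:placebo 5:2. N per dose 10–17. AUCtau, Cmax and median Tmax reported; dose-normalized values are AUCtau/dose and Cmax/dose.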

[13] = Tmax in healthy human at 100 mg/kg, po bid; format: ADME, organism-based; conditions: in vivo; procedure, shortened: as §2
[14] = Tmax in healthy human at 200 mg/kg, po bid; format: ADME, organism-based; conditions: in vivo; procedure, shortened: as §2
[15] = Cmax in healthy human at 30 mg/kg, po bid; format: ADME, organism-based; design: dose 30 mg/kg, route oral; conditions: in vivo; procedure, shortened: as §2
[16] = Cmax in healthy human at 60 mg/kg, po bid; format: ADME, organism-based; design: dose 60 mg/kg, route oral; conditions: in vivo; procedure, shortened: as §2
[17] = Cmax in healthy human at 100 mg/kg, po bid; format: ADME, organism-based; design: dose 100 mg/kg, route oral; conditions: in vivo; procedure, shortened: as §2
[18] = Cmax in healthy human at 200 mg/kg, po bid; format: ADME, organism-based; design: dose 200 mg/kg, route oral; conditions: in vivo; procedure, shortened: as §2
[19] = tested on: Homo sapiens; test: Dose normalized AUCtau in healthy human at 60 mg/kg, po bid; format: ADME, organism-based; conditions: in vivo; procedure, shortened: as §2
[20] = tested on: Homo sapiens; test: Dose normalized AUCtau in healthy human at 100 mg/kg, po bid; format: ADME, organism-based; conditions: in vivo; procedure, shortened: as §2
[21] = tested on: Homo sapiens; test: Dose normalized AUCtau in healthy human at 200 mg/kg, po bid; format: ADME, organism-based; conditions: in vivo; procedure, shortened: as §2
[22] = tested on: Homo sapiens; test: Dose normalized Cmax in healthy human at 100 mg/kg, po bid; format: ADME, organism-based; conditions: in vivo; procedure, shortened: as §2
[23] = tested on: Homo sapiens; test: Dose normalized Cmax in healthy human at 200 mg/kg, po bid; format: ADME, organism-based; conditions: in vivo; procedure, shortened: as §2
[24] = tested on: Homo sapiens; test: Decrease in plasma aldosterone level in human at 200 mg/kg, po bid measured over 24 hrs; format: functional; conditions: in the assay text read “200 mg” for “200 mg/kg”
Procedure, shortened: (§3)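 Healthy male and female volunteers, 18-63 years, restricted sodium/potassium diet; double-blind randomized placebo-controlled, oral 30, 60, 100 or 200 mg bid (drug:placebo 5:2).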

[25] = tested on: Homo sapiens; test: Decrease in urinary aldosterone excretion in human at 200 mg/kg, po bid measured over 24 hrs; format: functional, Urine; conditions: in the assay text read “200 mg” for “200 mg/kg”; procedure, shortened: as §3
[26] = tested on: Homo sapiens; test: Toxicity in human assessed as increase in urinary 11-deoxycortisol level at 30 to 200 mg/kg, po bid measured over 24 hrs; format: organism-based, Urine; conditions: in vivo, in the assay text read “30 to 200 mg” for “30 to 200 mg/kg”; procedure, shortened: as §3
[27] = tested on: Cynomolgus monkey; test: Decrease in ACTH-stimulated plasma aldosterone level in chair-trained chronically cannulated cynomolgus monkey model at 3 mg/kg, po compound administered followed by ACTH challenge for 3 hrs measured by radioimmunoassay; design: scale not given: the % may be the effect or the level left

## CCS(=O)(=O)NCc1cncc(-c2c(C#N)c3ccc(Cl)cc3n2C)c1
[1]
  inhibition at 1.5 h, 10 µM: 82%
[2]
  half-life: 0.467 h
[3]
  half-life: 1.28 h
[4]
  solubility thermodynamic: < 5 µM
[5]
  clearance: 18 mL/min/kg
[6]
  half-life: 1.1 h
[7]
  IC50: 27400 nM
[8]
  IC50: 10 nM
[9]
  Drug uptake: Active
[10]
  Activity: Dose-dependent effect
  EC50: 8.5 nM
[10]; po
  ED50: 0.061 mg/kg
[11]
  Activity: inactive
[12]
  Tmax: 3 h
[13]
  Tmax: 4 h
[14]
  Tmax: 4 h
[15]
  Cmax: 117 ng/mL
[16]
  Cmax: 173 ng/mL
[17]
  Cmax: 173 ng/mL
[18]
  Cmax: 306 ng/mL
[19]
  AUC/dose: 17.1 ng·h/mL/mg
[20]
  AUC/dose: 12.7 ng·h/mL/mg
[21]
  AUC/dose: 10.9 ng·h/mL/mg
[22]
  Cmax/dose: 1.7 ng/mL
[23]
  Cmax/dose: 1.5 ng/mL
[24]
  %max: 70%
[25]
  %max: 70%
[26]
  Activity: Non-toxic
[27]
  Activity: 95%
